Experiments:
Histamine H3 receptor [1] = molecular target: T1, Histamine H3 receptor (Homo sapiens, UniProt Q9Y5N1); test: Agonist activity at human recombinant histamine H3 receptor expressed in CHO cells assessed as [35S]GTPgammaS binding after 1 hr by liquid scintillation counting; assay type: functional, cell-based; details: read-out: EC50
In short: (§1)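 Used CHO cells stably expressing the human H3R for both affinity (pKi) and functional agonist measurements. Each value is the mean ± SEM of n = 3.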

Histamine H3 receptor [2] = molecular target: T1, Histamine H3 receptor; test: Displacement of [3H[N-alpha-methylhistamine form human recombinant histamine H3 receptor expressed in CHO cells after 1 hr by liquid scintillation counting; assay type: cell-based; in short: as §1
Histamine H3 receptor [3] = molecular target: T1, Histamine H3 receptor; test: Agonist activity at human recombinant histamine H3 receptor expressed in CHO cells assessed as [35S]GTPgammaS binding at 10 nM after 1 hr by liquid scintillation counting relative to (R)-alpha-methylhistamine; assay type: functional, cell-based
In short: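 CHO cells stably expressing human H3R. Agonist response is given as a percent of the response to the reference H3R agonist. Results are mean ± SEM, n = 3.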

Mus musculus [4] = test: In-vivo agonist activity at histamine H3 receptor in ddY mouse assessed as N-tele-methylhistamine level per gram of brain at 30 mg/kg, po by gas chromatography (RVb = 315 +/- 20 ng); assay type: functional, organism-based; set-up: dose 30 mg/kg
Mus musculus [5] = test: In-vivo agonist activity at histamine H3 receptor in ddY mouse assessed as N-tele-methylhistamine level per gram of brain at 5 mg/kg, po by gas chromatography (RVb = 315 +/- 20 ng); assay type: functional, organism-based; set-up: dose 5 mg/kg
Mus musculus [6] = test: In-vivo agonist activity at histamine H3 receptor in ddY mouse assessed as N-tele-methylhistamine level per gram of brain at 1 mg/kg, po by gas chromatography (RVb = 315 +/- 20 ng); assay type: functional, organism-based; set-up: dose 1 mg/kg

T1 sequence (Q9Y5N1 whole entry): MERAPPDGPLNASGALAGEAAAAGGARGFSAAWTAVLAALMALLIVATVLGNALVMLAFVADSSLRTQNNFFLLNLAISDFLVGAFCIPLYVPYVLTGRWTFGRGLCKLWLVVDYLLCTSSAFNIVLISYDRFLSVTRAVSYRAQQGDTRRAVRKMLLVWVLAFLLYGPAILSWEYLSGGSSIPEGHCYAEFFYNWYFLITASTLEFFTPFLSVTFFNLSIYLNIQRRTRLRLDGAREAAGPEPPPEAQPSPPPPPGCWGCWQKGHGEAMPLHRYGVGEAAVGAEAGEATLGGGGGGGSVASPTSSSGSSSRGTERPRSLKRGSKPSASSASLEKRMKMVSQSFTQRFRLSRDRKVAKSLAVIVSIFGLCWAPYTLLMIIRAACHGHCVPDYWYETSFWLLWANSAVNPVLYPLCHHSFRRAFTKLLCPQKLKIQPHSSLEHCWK

SMILES | EC50 (Histamine H3 receptor [1]) [nM] | Ki (Histamine H3 receptor [2]) [nM] | Activity (Histamine H3 receptor [3]) [%] | other results
N=C(N)SCCc1c[nH]cn1 |  |  | 91 | Nτ-methylhistamine level (Mus musculus [4]): 98 ng/g; Nτ-methylhistamine level (Mus musculus [5]): 133 ng/g; Nτ-methylhistamine level (Mus musculus [6]): 239 ng/g
NCCc1c[nH]cn1 [HISTAMINE] |  |  | 110 | 
CC(C)(C)c1ccc(NCCc2c[nH]cn2)cc1 |  |  | 70 | 
N=C(N)SCCc1cnc[nH]1 [IMETIT] | 2.4 | 0.57 |  | 
CC(C)(C)c1cccc(NCCc2c[nH]cn2)c1 | 4.6 | 2.2 | 48 | 

The next lines start with results.

EC50 (Histamine H3 receptor [1]) [nM] | Ki (Histamine H3 receptor [2]) [nM] | Activity (Histamine H3 receptor [3]) [%] | SMILES | other results
25 | 9.9 |  | Cc1ccc(NCCc2cnc[nH]2)cc1C | 
 | 4.1 |  | c1ncc(CCNc2ccc(C3CCCCC3)cc2)[nH]1 | 
 |  | 49 | Cc1ccc(NCCc2c[nH]cn2)cc1 | 
1.6 | 0.89 |  | CC(C)(C)c1ccc(NCCc2cnc[nH]2)cc1 | 
